Screening data: PubChem, The Scripps Research Institute Molecular Screening Center
Hits are enriched below; roughly 3.3% of the tested compounds scored in any of these assays.
SIAE inh: inhibitors of human sialic acid acetylesterase SIAE. inhibition, % at 9.66 µM. 0.69% of 370,000 active. SIAE FP-Rh probe binding, fluorescence polarization;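 active means inhibition above a cutoff: mean of compounds within the control limits plus 3 SD of those, cut at about 17% in these data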;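 further: 0% = plate median of compound wells and 100% = probe without SIAE protein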
mABHD4 FP: inhibits mouse alpha/beta hydrolase domain 4. AID 720543. purified mABHD4, FP-Rh probe fluorescence polarization. inhibition, % at 8.92 µM. 0.54% of 370,000 active. Q8VD66;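 active means inhibition exceeding the mean over every tested compound plus 3 SD, cut at about 30% in these data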;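 further: 0% = plate median of compound wells and 100% = S159A mutant with DMSO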
Target sequence (Q8VD66 whole entry, looked up, the tested form may be a part): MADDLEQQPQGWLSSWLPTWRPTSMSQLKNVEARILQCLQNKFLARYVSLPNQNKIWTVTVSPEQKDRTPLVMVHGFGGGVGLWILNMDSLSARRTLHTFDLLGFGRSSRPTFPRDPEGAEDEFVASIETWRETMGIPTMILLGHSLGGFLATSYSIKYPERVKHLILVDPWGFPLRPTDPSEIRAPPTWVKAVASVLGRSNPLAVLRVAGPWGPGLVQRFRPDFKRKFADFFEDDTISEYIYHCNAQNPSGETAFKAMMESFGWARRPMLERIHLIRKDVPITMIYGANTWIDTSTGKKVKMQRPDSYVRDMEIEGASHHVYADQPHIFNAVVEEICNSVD
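Test system: mouse ABHD4 enzyme, wild type. Reagent: FP-Rh fluorescent activity-based probe, added after compound pre-incubation. Timing: pre-incubation 45 min, probe exposure 60 min, at 25 °C. Technique: FP readout, ex 525 nm / em 598 nm. Benchmarks: high control S159A mutant with DMSO, low control median of compound wells.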
HTRA1 inhibitor: HTRA1 (human) protease inhibition; AID 504803; recombinant HTRA1, FP-rhodamine activity-based probe, fluorescence polarization; inhibition, % at 5.96 µM; 0.5% of 340,000 active; in the data active means inhibition above about 36%;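 further: 0% = enzyme with DMSO and 100% = wells lacking enzyme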
PRMT1 FP inh: inhibitors of human PRMT1. recombinant PRMT1, activity-based probe fluorescence polarization. 1.3% of 370,000 active. inhibition, % at 2.79 µM. Q99873;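 active means inhibition above about 21% made by adding two undisclosed values, limit read from the data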
rCAG binder: molecules binding r(CAG) RNA repeats. inhibition, % at 3 µM. 1.3% of 370,000 active. r(CAG) RNA repeat, TO-PRO-1 dye displacement fluorescence;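 active means inhibition above the plate cutoff, the mean of all test compounds on that plate plus 3 SD, cut at about 35% in these data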;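 further: 0% = DMSO alone and 100% = 100 µM mitoxantrone as full dye displacement; higher means more dye released from RNA so lower well fluorescence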
HTRA1 inh conf: confirmation of human HTRA1 inhibitors. shares compounds with HTRA1 inhibitor. recombinant HTRA1, FP-rhodamine activity-based probe, fluorescence polarization. inhibition, % at 5.96 µM. 66% of 1,600 active. AID 540248;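 active means mean inhibition over three repeats above a set limit taken from the earlier primary screen, cut at about 37% in these data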;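 further: 0% = HTRA1 with DMSO and 100% = wells lacking HTRA1; inhibitors block probe binding so polarization drops and inhibition rises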
Active calls of the source: *; · = no result given.

SMILES	SIAE inh	mABHD4 FP	HTRA1 inhibitor	PRMT1 FP inh	rCAG binder	HTRA1 inh conf
CC(=O)c1c[nH]c(C(=O)Nc2ccc(N3CCCCCC3)cc2)c1	3	3	25	-1	2	·
C=CCN1CCc2c(cc(O)c(O)c2Cl)C(c2ccccc2)C1 (stereo unspecified)	-1	14	43*	2	6	70*
O=C(Nc1ccc(Cl)cc1)OC[C@@H]1CSCCS(=O)(=O)N1	0	-4	·	2	1	·
CCC(=O)NC(c1ccc(C)cc1)c1cc([N+](=O)[O-])c2cccnc2c1O (stereo unspecified)	11	9	38*	0	9	71*
CCc1c(O)nc(SCC(=O)N2CCOCC2)n(-c2ccccc2)c1=O	9	-1	-4	16	2	·
COc1cc(/C=C/C(=O)NCC(=O)N2CCC(N(C)CCN3CCOCC3)CC2)ccc1OC(C)C	1	3	37*	-1	-8	-1
COc1ccc(C(=O)C2(C(=O)NCc3ccccc3)CC(c3ccccc3C(F)(F)F)=NO2)cc1 (stereo unspecified)	-3	-9	·	1	5	·
Oc1ccccc1/C=N/NC(=S)NC1CC2CC1C1C=CCC21 (stereo unspecified)	12	7	37*	0	12	14
CCc1ccc2c(c1)C1(NN=C(c3ccc(C)cc3)S1)C(=O)N2 (stereo unspecified)	3	-1	37*	13	14	53*
Cc1ccc(S(=O)(=O)Nc2ccccc2O)cc1	6	0	·	4	1	·
Oc1ccc(-c2csc(-c3cccnc3)n2)cc1O	-4	11	37*	7	4	47*
CSc1ncnc2c1ncn2CCCNCCCc1ccccc1	0	-16	1	8	2	·
CCN(Cc1ccccc1)C(=O)c1cc(COc2c(F)cccc2F)on1	-3	-5	-17	3	-6	·
CCOC(=O)/C(C#N)=C\c1ccc(O)c(OC)c1	-3	-17	-2	4	1	·
COc1ccc(OC)c(-c2c3cc(O)c(=O)cc-3oc3cc(O)c(O)cc23)c1	·	·	85*	·	·	90*
CN(C)CCCNc1cc(C(C)(C)C)nc2c(-c3ccccc3)cnn12	2	15	36*	1	0	32
O=c1[nH]c2ccccc2c2nc3ccccn3c12	1	3	7	-3	2	·
O=C(Cc1cnn(-c2ccccc2)c1)c1ccc(O)c(O)c1O	-15	24	69*	39*	34	94*
CN1/C(=C/C=C/c2n(C)c3cc([N+](=O)[O-])c([N+](=O)[O-])cc3[n+]2C)C(C)(C)c2ccccc21	6	-1	42*	7	22	41*
O=C(CN1CCN(S(=O)(=O)c2ccc(Br)cc2)CC1)c1ccc(O)c(O)c1	8	18	37*	2	9	39*
CCN(CC)c1ccc(N=Cc2ccccc2[N+](=O)[O-])cc1	12	47*	53*	20	8	146*
O=[N+]([O-])c1cc(Cl)c2cccnc2c1O	0	10	43*	7	11	52*
COC(=O)C1CN(CCc2ccccc2)CCS(=O)(=O)N1Cc1ccc(Cl)cc1 (stereo unspecified)	0	-2	·	0	4	·
c1ccc(-c2nnnn2-c2ccccc2)cc1	1	-1	5	3	-5	·
O=C1C=C(Nc2ccc(O)cc2)C(=O)c2ccccc21	7	14	37*	1	5	30
SMILES	SIAE inh	mABHD4 FP	HTRA1 inhibitor	PRMT1 FP inh	rCAG binder	HTRA1 inh conf
CCOc1cc(/C=C2\C(=O)N(c3nc(-c4ccc(Br)cc4)cs3)N=C2c2ccccc2)ccc1O	·	·	40*	·	·	47*
Clc1ccc2nc(-c3ccccn3)c(Nc3ccc4c(c3)OCO4)n2c1	7	6	58*	-2	2	60*
COc1ccc(-c2oc3cccnc3c2-c2ccc(OC)nc2)cc1	1	-7	-21	-1	-4	·
CNCCNC[C@H](Cc1cccc2ccccc12)NCCc1ccccc1	4	6	6	-2	-1	·
Oc1cc(Nc2ccncc2)cc2cccnc12	4	-3	43*	2	15	37*
Oc1c(C(c2ccccn2)N2CCCCC2)cc(Cl)c2cccnc12 (stereo unspecified)	4	6	53*	-4	1	55*
CCc1ccc2nc(N3C(=O)C(O)=C(C(=O)c4ccco4)C3c3cccs3)sc2c1 (stereo unspecified)	·	·	-29	·	·	·
CCC1=NN(C(=O)c2cccc(Br)c2)C(O)(c2ccc(Br)cc2)C1 (stereo unspecified)	1	-6	75*	1	6	68*
CC(C)N=c1scc(-c2ccco2)n1/N=C/c1ccc(O)c(O)c1	-6	36*	67*	8	20	58*
O=C(Nc1nnc(COc2ccccc2F)s1)Nc1ccccc1F	-21	-4	-31	0	29	·
Cc1csc(SCC(=O)Nc2nc(-c3ccccc3)cs2)n1	-19	-38	-43	3	5	·
COC(=O)NNC(=O)c1ccc(Cl)cc1Cl	3	-16	1	-1	4	·
Cc1cc(N2CCN(S(C)(=O)=O)C[C@H]2C)ccc1N1CCN(Cc2ccccc2)[C@H](C)C1	2	12	·	2	2	·
Cc1ccc2nc(-c3ccccn3)c(NC3CCCC3)n2c1	5	11	38*	-1	-2	38*
O=C(NC1CCCCCCC1)c1ccccc1O	7	-4	-8	-3	1	·
CCCCOc1ccc(C(=O)OCC(=O)N2CCOCC2)cc1	3	-20	-7	-4	-1	·
COc1ccc(Sc2nc(-c3ccccn3)ncc2OC)cc1	-9	0	62*	0	0	54*
CC(=NNc1nc2ccccc2o1)c1cc2ccccc2cn1	5	16	56*	-6	9	70*
O=C(COCc1ccccc1)NC1CCCCN(Cc2cccc(Cl)c2)C1=O (stereo unspecified)	0	1	·	1	-3	·
CN1CCN(C(c2ccc(Cl)cc2)c2cc(Cl)c3cccnc3c2O)CC1 (stereo unspecified)	-4	-1	43*	-3	7	87*
CCc1cc(C(=O)Nc2nc(-c3ccccn3)cs2)sc1C	-12	-4	37*	-2	9	20
Cc1ccccc1CN1C(=O)CSCC1(C)C(=O)Nc1ccc2c(c1)OCCO2 (stereo unspecified)	8	6	·	5	4	·
O=S(=O)(NCCO)c1ccc2c(c1)Cc1cc(S(=O)(=O)NCCO)ccc1-2	11	7	3	-2	1	·
N#Cc1ccc(CCc2ccccc2)[nH]c1=O	0	-3	6	-2	-1	·
CC(C)(N[C@@H](Cc1c[nH]c2ccccc12)C(=O)NCCc1c[nH]c2ccccc12)C(=O)NC1CCCCC1	13	4	·	2	·	·
COC(=O)N1C[C@H](O)[C@H](O)C[C@@H]1c1ccccc1Br	-3	-2	·	-1	3	·
